This is an account of results in PMC7108934 (ChemPlusChem, 2019).

For series [1], the system named is A549 cells (human lung carcinoma). The experiment in a line: MTT cytotoxicity assay, A549. It is filed as cell-based. To be noted: read-out: (IC50 ± SD) A549. (Tetrazolium assays rely on reduction of a dye to a coloured formazan, in cell work by metabolically active cells.)
The subject of series [2] is SKOV3 cells (human ovarian carcinoma). The experiment in a line: MTT cytotoxicity assay, SKOV3. To be noted: read-out: (IC50 ± SD) SKOV3, at least 72 h incubation, mean ± SD. It is filed as cell-based. The gist of the method: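 Cells were grown in RPMI 1640 with 10% FBS and 1% penicillin-streptomycin at 37 °C, humidified CO2. They were seeded at 0.8 × 10^4 cells/well and allowed 24 h recovery. Test compound was added at 1–100 μM in triplicate for at least 72 h. Medium was replaced with 0.5 mg/mL MTT for 3 h at room temperature, and formazan was dissolved in DMSO. Absorbance was read at 490 nm. IC50 came from curve fitting, reported as mean ± SD.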

Series [3] concerns SKOV3 cells. The experiment in a line: Intracellular ROS determination. Format: cell-based, human. The settings on record: SKOV3, 1000 μM, positive control. The procedure, abridged: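 SKOV3 single-cell suspension (300 × 10^3) was exposed to test compound at 10, 20 or 40 μM for 2 h at 37 °C; untreated cells served as negative control. Cells were washed and loaded with DCFH-DA in phenol red-free RPMI for 1 h at 37 °C. The positive control got H2O2 (1000 μM) for a further 20 min. At least 15000 events were acquired by flow cytometry. ROS is reported as MFI divided by the untreated MFI0.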

For series [4], the system named is MCF-7 cells. The experiment in a line: Comet assay. To be noted: MCF-7, 1 μM, positive control, versus untreated cells. It is filed as cell-based, human. The procedure, abridged: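 Alkaline comet assay on MCF-7 cells (5 × 10^5). Cells got test compound at 10 or 50 μM, doxorubicin at 1 μM as positive control, or no treatment, for 20 min at 37 °C in 5% CO2. Cells were embedded in LMPA over NMPA-coated slides, lysed cold overnight and held 40 min in alkaline buffer. Slides were electrophoresed at 24 V/300 mA, neutralised at pH 7.4, ethanol-dehydrated, PI-stained (50 μg/ml) and imaged by fluorescence microscopy at 20×.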

[5] abbreviates: MTT, at least 72 h incubation, mean ± SD.

What is called IC50 is the concentration that inhibits the measured activity by half.

Read-outs that look alike come from different tables or passages of the source.

Take `Sc1ccccn1` [Spy, pyridine-2-thiol]: in series [1] (Homo sapiens, A549, 72 h), the IC50 is greater than 100 µM.

As to `N.N.[Cl][Pt][Cl]` [Cisplatin, reference compound], the IC50 in series [1] (setting [5]) is 9.71 ± 1.7 µM; in series [2], 14.5 ± 1.54 µM.

As to `C=CCP(c1ccccc1)c1ccccc1` [PPh2allyl, allyldiphenylphosphine], in series [1] (setting [5]), the IC50 was greater than 100 µM.

With `Sc1nc2ccccc2[nH]1` [Sbi, benzimidazole-2-thiol], the IC50 in series [1] (Homo sapiens, A549, 72 h) is greater than 100 µM.

As for `OO` [Complex H2O2, H2O2], the ROS induction entry in series [3] was “could induce ROS production within 20 minutes”.

Regarding `Sc1ncccn1` [SpyN, pyrimidine-2-thiol], the IC50 in series [1] (Homo sapiens, A549, 72 h) is greater than 100 µM.

As to `Sc1nc2ccccc2s1` [Sbt, benzothiazole-2-thiol], the IC50 in series [1] (Homo sapiens, A549, 72 h) is greater than 100 µM.

Regarding `COc1cccc2c1C(=O)c1c(O)c3c(c(O)c1C2=O)C[C@@](O)(C(=O)CO)C[C@@H]3O[C@H]1C[C@H](N)[C@H](O)[C@H](C)O1` [doxorubicin], the “percentage of degraded DNA in the tail” value in series [4] was “remarkably increase”.

As to `FC(F)(F)c1ccc(S)nc1` [Spy-5-CF3, 5-(trifluoromethyl)-pyridine-2-thiol], in series [1] (Homo sapiens, A549, 72 h), the half-inhibitory concentration (IC50) is greater than 100 µM.
